# Reference: ChEMBL document CHEMBL3826888, “New naphthalene derivatives and isoquinoline alkaloids from Ancistrocladus cochinchinensis with their anti-proliferative activity on human cancer cells” (Bioorg Med Chem Lett, 2016)
# Legend:
# Lu1 [1] = experiment: Antiproliferative activity against human Lu1 cells assessed as cell death at 20 ug/ml after 3 days by sulforhodamine B assay relative to control; format: functional
# In short: (§1)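 Human cancer cell lines HL-60 (promyelocytic leukemia), LU-1 (lung carcinoma) and SK-MEL-2 (melanoma) were screened by sulforhodamine B assay, with each sample at a single concentration of 20 µg/mL. The read-out was percentage cell death; samples giving over 50% death went on to dose-response testing. Ellipticine was the positive control throughout.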
# [2] = Antiproliferative activity against human HL60 cells assessed as cell death at 20 ug/ml after 3 days by sulforhodamine B assay relative to control; format: functional, HL-60; in short: as §1
# SK-MEL-2 [3] = experiment: Antiproliferative activity against human SK-MEL-2 cells assessed as cell death at 20 ug/ml after 3 days by sulforhodamine B assay relative to control; format: functional; in short: as §1
# [4] = tested on: Trypanosoma brucei brucei; experiment: Antitrypanosomal activity against Trypanosoma brucei brucei TC221; format: functional, organism-based
# SK-MEL-2 [5] = experiment: Antiproliferative activity against human SK-MEL-2 cells after 3 days by sulforhodamine B assay relative to control; format: functional, cell-based; conditions: SK-MEL-2, 72 h
# In short: (§2)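 SRB cell-proliferation assay on human cancer cell lines. Each sample was first screened at a single concentration of 20 µg/mL. Samples causing over 50% cell death then went to a dose-dependent study to derive IC50 in µg/mL. Ellipticine served as positive control throughout.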
# Lu1 [6] = experiment: Antiproliferative activity against human Lu1 cells after 3 days by sulforhodamine B assay relative to control; format: functional, cell-based; conditions: Lu1, 72 h; in short: as §2
# [7] = Antiproliferative activity against human HL60 cells after 3 days by sulforhodamine B assay relative to control; format: functional, cell-based; conditions: HL-60, 72 h; in short: as §2
# Plasmodium falciparum [8] = experiment: Antiparasitic activity against Plasmodium falciparum NF54 after 48 hrs by [3H]-hypoxanthine incorporation assay; format: functional, organism-based
# Plasmodium falciparum [9] = experiment: Antiparasitic activity against Plasmodium falciparum K1; format: functional, organism-based
compound,measurement,setting,value
COc1cc(O)ccc1O[C@@H]1O[C@H](COC(=O)c2cc(OC)c(O)c(OC)c2)[C@@H](O)[C@H](O)[C@H]1O,Activity,Lu1 [1],<50%
same,Activity,[2],<50%
same,Activity,SK-MEL-2 [3],<50%
COc1cc([C@H]2OC[C@H]3[C@@H]2CO[C@H]3c2cc(OC)c(O[C@@H]3O[C@H](CO)[C@@H](O)[C@H](O)[C@H]3O)c(OC)c2)cc(OC)c1O,Activity,Lu1 [1],<50%
same,Activity,[2],<50%
same,Activity,SK-MEL-2 [3],<50%
COc1cc(C)cc2ccc(-c3ccc4c(c3O)[C@@H](C)N[C@H](C)C4)c(O)c12,EC50,[4],2.6 µM
COc1cc(O[C@@H]2O[C@H](CO)[C@@H](O)[C@H](O)[C@H]2O)cc2cc(CO)nc(C)c12,Activity,Lu1 [1],<50%
same,Activity,[2],<50%
same,Activity,SK-MEL-2 [3],<50%
COc1cc(O)cc2cc(CO)nc(C)c12,Activity,Lu1 [1],<50%
same,Activity,[2],<50%
same,Activity,SK-MEL-2 [3],<50%
COc1cc(O)c(-c2c(C)cc(OC)c3c(OC)cccc23)c2c1[C@@H](C)N[C@@H](C)C2,IC50,SK-MEL-2 [5],6.8 µg/mL
same,IC50,Lu1 [6],6.5 µg/mL
same,IC50,[7],5 µg/mL
same,Activity,Lu1 [1],>50%
same,Activity,[2],>50%
same,Activity,SK-MEL-2 [3],>50%
COc1cccc2c(-c3ccc4c(c3O)[C@@H](C)N[C@H](C)C4)c(C)c(-c3c(C)c(-c4ccc5c(c4O)[C@@H](C)N[C@H](C)C5)c4cccc(OC)c4c3O)c(O)c12,IC50,Plasmodium falciparum [8],0.0014 µM
Cc1cc(O)c2c(c1)[C@H](O[C@@H]1O[C@H](CO[C@@H]3O[C@H](CO)[C@@H](O)[C@H](O)[C@H]3O)[C@@H](O)[C@H](O)[C@H]1O)CCC2=O,Activity,Lu1 [1],<50%
same,Activity,[2],<50%
same,Activity,SK-MEL-2 [3],<50%
Cc1cc(O[C@@H]2O[C@H](CO[C@@H]3OC[C@](O)(CO)[C@H]3O)[C@@H](O)[C@H](O)[C@H]2O)c2c(O)cccc2c1,Activity,Lu1 [1],<50%
same,Activity,[2],<50%
same,Activity,SK-MEL-2 [3],<50%
COc1cc(O)c(-c2c(C)cc(O)c3c(OC)cccc23)c2c1[C@@H](C)N(C)[C@@H](C)C2,IC50,"Plasmodium falciparum [9]; Plasmodium falciparum, K1",0.08 µM
COc1cc(O)c2c(c1-c1c(C)cc(OC)c3c(OC)cccc13)C[C@H](C)N[C@H]2C (stereo in doubt; form 1),IC50,Plasmodium falciparum [9],0.07 µM
COc1cc(O)c2c(c1-c1c(C)cc(OC)c3c(OC)cccc13)C[C@H](C)N[C@H]2C (stereo in doubt; form 2),IC50,Plasmodium falciparum [9],0.03 µM
COc1cccc2c(-c3ccc4c(c3O)[C@@H](C)N[C@H](C)C4)c(C)cc(OC)c12 [DIONCOPHYLLINE A],EC50,[4],3.4 µM
COc1cc(C)c(-c2ccc(O)c3c2C[C@@H](C)N[C@@H]3C)c2cccc(O)c12 [DIONCOPHYLLINE C],EC50,[4],4.2 µM
